KCNQ1 block: inhibitors of human KCNQ1 channel, primary screen, cell-based, thallium flux, high-throughput | CHO-K1 KCNQ1, FluxOR thallium flux fluorescence; hits give high values | 310,000 compounds, 1.3% hits | B-score at 10 µM | AID 2642, 2010;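 active means compounds whose thallium flux B-score, printed positive for inhibition, exceeds three library SD while starting fluorescence stays within three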;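 further: channel opened by potassium depolarization with thallium stimulus after 20 min compound exposure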
PHOSPHO1 block: PubChem AID 1565 | recombinant PHOSPHO1, absorbance phosphatase assay | inhibition, % at 13.3 µM | 290,000 compounds, 1.1% hits; in the data active means inhibition above about 60%
KCNQ1 pot: potentiators or activators of KCNQ1 channel, primary screen, cell-based, thallium flux, high-throughput; Potassium voltage-gated channel subfamily KQT member 1 (Homo sapiens), P51787; CHO-K1 KCNQ1, thallium flux FluxOR fluorescence; hits give high values; B-score at 10 µM; 310,000 compounds, 0.35% hits;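 active means fluorescence ratio B-score, a plate-corrected score, at least three library SD, with initial intensity B-score within 5 SD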
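Assay system: CHO-K1 cells stably expressing KCNQ1; Medium: assay buffer with matched DMSO; Also added: K+/Tl+ depolarizing stimulus; Dosing: single dose; Timing: dye 90 min, compound 20 min, room temperature; Measured by: kinetic FluxOR thallium fluorescence, 10-s 1-Hz baseline, 110-s post-stimulus read; Read-out: peak-minus-minimum fluorescence over initial fluorescence, negative-control normalized, B-scored.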
KCNK9 inh: KCNK9 potassium channel inhibitors, primary screen, HEK293 cells, thallium flux; FluxOR thallium flux fluorescence; hits give low values; AID 488922, 2010; Potassium channel subfamily K member 9 (Homo sapiens), Q9NPC2; B-score at 10 µM; 310,000 compounds, 1.2% hits;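 active means ratio B-score over 3 SD below the library mean, with starting fluorescence within 5 SD of its mean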;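 further: negative B-score means less thallium flux so channel inhibition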
hERG rescue: hERG rescue from dofetilide block, primary screen, cell-based, CHO-hERG, FluxOR thallium flux, dofetilide IC70. 310,000 compounds, 0.51% hits. Voltage-gated inwardly rectifying potassium channel KCNH2 (Homo sapiens), Q12809. activation (rescue from dofetilide block), less the hit threshold, % at 10 µM. dofetilide IC70 present;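 active means activation above the mean of controls blocked by dofetilide plus 5 SD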;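 further: thallium influx through hERG after potassium depolarization seen as dye fluorescence rise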
Target sequence (Q12809 whole entry, looked up): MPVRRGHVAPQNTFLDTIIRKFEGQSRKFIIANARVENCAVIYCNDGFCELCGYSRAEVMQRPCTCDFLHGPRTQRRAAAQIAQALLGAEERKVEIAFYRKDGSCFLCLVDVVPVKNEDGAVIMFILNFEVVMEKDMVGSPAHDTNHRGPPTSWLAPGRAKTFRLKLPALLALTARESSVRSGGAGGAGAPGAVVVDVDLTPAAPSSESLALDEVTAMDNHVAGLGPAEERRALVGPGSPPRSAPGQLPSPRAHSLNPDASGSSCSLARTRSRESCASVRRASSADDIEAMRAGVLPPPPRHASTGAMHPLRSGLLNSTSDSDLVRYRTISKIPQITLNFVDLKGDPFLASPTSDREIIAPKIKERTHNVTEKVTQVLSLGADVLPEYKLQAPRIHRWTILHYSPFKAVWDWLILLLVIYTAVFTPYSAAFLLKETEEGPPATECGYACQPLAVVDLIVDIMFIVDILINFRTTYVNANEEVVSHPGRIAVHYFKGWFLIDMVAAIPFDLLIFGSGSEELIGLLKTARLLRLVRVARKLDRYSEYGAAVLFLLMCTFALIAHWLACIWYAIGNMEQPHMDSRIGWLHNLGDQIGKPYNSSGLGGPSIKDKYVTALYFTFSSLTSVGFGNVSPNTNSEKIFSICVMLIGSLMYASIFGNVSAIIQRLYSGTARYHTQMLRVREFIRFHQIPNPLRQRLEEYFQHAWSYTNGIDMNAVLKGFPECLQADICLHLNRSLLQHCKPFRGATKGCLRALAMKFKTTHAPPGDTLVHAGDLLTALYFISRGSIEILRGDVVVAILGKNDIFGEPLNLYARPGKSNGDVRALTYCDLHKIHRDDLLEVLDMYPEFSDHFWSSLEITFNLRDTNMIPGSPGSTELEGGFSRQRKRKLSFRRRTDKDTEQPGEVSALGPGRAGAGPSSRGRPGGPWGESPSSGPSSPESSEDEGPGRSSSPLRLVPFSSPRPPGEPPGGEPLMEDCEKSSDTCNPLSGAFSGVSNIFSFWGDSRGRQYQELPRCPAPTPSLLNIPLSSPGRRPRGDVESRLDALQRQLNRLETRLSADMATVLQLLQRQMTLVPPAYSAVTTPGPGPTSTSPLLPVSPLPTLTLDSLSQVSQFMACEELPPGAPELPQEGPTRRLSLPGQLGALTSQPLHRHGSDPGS
KCNK3 block: human KCNK3 channel inhibitors, primary screen, CHO cells, FluxOR thallium flux, B-score | FluxOR fluorescence; hits give low values | B-score at 10 µM | 340,000 compounds, 0.84% hits;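 active means B-score under library mean minus 4 SD, starting fluorescence ratio at most library mean plus 5 SD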;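 further: more negative B-score means stronger inhibition of thallium flux through KCNK3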
* hit, by the source's call. In the library only some 4% were active in any assay of this set; here they are far more common.

`Cc1ccccc1OCC(=O)Nc1ccccc1NC(=O)c1ccco1` gave KCNQ1 block inactive, PHOSPHO1 block 14.6, KCNQ1 pot inactive, KCNK9 inh inactive, hERG rescue -5.6 and KCNK3 block inactive.
Screening CCN(CC)C(=O)c1oc2ccc(S(=O)(=O)N3CCCCCC3)cc2c1C returned KCNQ1 block inactive, PHOSPHO1 block 1.0, KCNQ1 pot inactive, KCNK9 inh inactive, hERG rescue -2.2 and KCNK3 block inactive.
CC(=O)c1c(N2CCCC2)nc(=S)n(-c2ccccc2)c1C was read as KCNQ1 block inactive, PHOSPHO1 block 3.9, KCNQ1 pot inactive, KCNK9 inh inactive, hERG rescue 2.1 and KCNK3 block inactive.
`CCCCn1c2c(c(=N)c3c1CCC3)CCC2` gave PHOSPHO1 block 95.3* and KCNK3 block inactive.
`Cc1ccc(C(=O)Nc2ccc(S(=O)(=O)N3CCOCC3)cc2)cc1Br` gave KCNQ1 block inactive, KCNQ1 pot inactive, KCNK9 inh inactive, hERG rescue -7.2 and KCNK3 block inactive.
Screening NC(N)=NN=C(c1ccc(F)cc1)c1ccc(C(F)(F)F)cc1 returned KCNK3 block inactive.
For COc1ccc(OCCNC(=O)c2ccccc2OCC(=O)Nc2ccc(NC(C)=O)cc2)cc1 the results were KCNQ1 block inactive, PHOSPHO1 block -30.0, KCNQ1 pot inactive, KCNK9 inh inactive, hERG rescue -7.4 and KCNK3 block inactive.
`Cc1c(C(=O)NNS(=O)(=O)c2ccccc2Cl)sc(=S)n1C` gave KCNQ1 block inactive, PHOSPHO1 block 7.1, KCNQ1 pot inactive, KCNK9 inh inactive, hERG rescue -9.6 and KCNK3 block inactive.
CCOCC(O)CNc1ccccc1 (centres undefined) was read as KCNQ1 block inactive, PHOSPHO1 block -1.1, KCNQ1 pot inactive, KCNK9 inh inactive, hERG rescue 5.4* and KCNK3 block inactive.
For O=C(Nc1cccnc1)c1ccc(COc2ccccc2Br)o1 the results were KCNQ1 block inactive, PHOSPHO1 block 0.1, KCNQ1 pot inactive, KCNK9 inh inactive, hERG rescue 22.0* and KCNK3 block inactive.
O=C(NC(=S)Nc1ncc(Br)cc1Br)c1ccccc1 was read as KCNQ1 block inactive, PHOSPHO1 block 18.4, KCNQ1 pot 7*, KCNK9 inh inactive, hERG rescue 0.8 and KCNK3 block inactive.
`Cc1ccc(NC(=O)c2cccs2)cc1` gave KCNQ1 block inactive, PHOSPHO1 block 5.0, KCNQ1 pot inactive, KCNK9 inh inactive, hERG rescue -2.7 and KCNK3 block inactive.
For CCCN(CC(=O)Nc1cc(Cl)ccc1Cl)C(=O)/C=C/c1cc(OC)ccc1OC the results were KCNK3 block -8.72*.
For COc1ccccc1NC1=NC(C)(C)N=C(N)N1 the results were KCNQ1 block inactive, PHOSPHO1 block -9.1, KCNQ1 pot inactive, KCNK9 inh inactive, hERG rescue -6.6 and KCNK3 block inactive.
For Cc1cc(NS(=O)(=O)c2ccc(Nc3nc(-c4sc(NC(=O)c5ccccc5)nc4C)cs3)cc2)no1 the results were KCNQ1 block 7*, PHOSPHO1 block 12.1, KCNQ1 pot inactive, KCNK9 inh inactive and hERG rescue -15.6.
`Cc1ccc2c(c1)C1CN(C)CCC1N2C(=O)Nc1ccc(Cl)cc1` (centres undefined) gave KCNQ1 block 7*, PHOSPHO1 block 4.7, KCNQ1 pot inactive, KCNK9 inh inactive, hERG rescue -8.1 and KCNK3 block inactive.
Screening C=CCn1c(SC)nc2sc3c(c2c1=O)CCc1ccccc1-3 returned KCNQ1 block inactive, PHOSPHO1 block -4.5, KCNQ1 pot inactive, KCNK9 inh inactive, hERG rescue -8.9 and KCNK3 block inactive.

Source: PubChem BioAssay (several laboratories)
